This is an account of results in ChEMBL document CHEMBL2375246, “In silico identification of poly(ADP-ribose)polymerase-1 inhibitors and their chemosensitizing effects against cisplatin-resistant human gastric cancer cells” (Bioorg Med Chem Lett, 2013).

pIC50: −log10 of the molar value. Active and inactive are the calls of the source. The rule behind the calls is not given here. Bounds are passed on as bounds.

Assay [1] addresses Poly [ADP-ribose] polymerase 1 (Homo sapiens, UniProt P09874). The assay is described as follows: Inhibition of PARP1 (unknown origin) after 15 mins by fluorometric analysis.
Assay [2] concerns YCC-3/D. The experiment in a line: Potentiation of cisplatin-induced cytotoxicity against human YCC-3/D cells assessed as reduction in cisplatin IC50 at 50 uM co-treated with cisplatin after 36 hrs by MTS assay. The assay is classed as functional, cell-based. (In general: Tetrazolium assays rely on reduction of a dye to a coloured formazan, in cell work by metabolically active cells.)

A further assay relates to YCC-3. The assay is described as follows: Potentiation of cisplatin-induced cytotoxicity against human YCC-3 cells assessed as reduction in cisplatin IC50 at 50 uM incubated for 8 hrs prior to cisplatin-addition measured after 36 hrs by MTS assay. The assay is classed as functional, cell-based.
In assay [3] the test system is YCC-3/D. The assay is described as follows: Potentiation of cisplatin-induced cytotoxicity against human YCC-3/D cells assessed as reduction in cisplatin IC50 at 50 uM incubated for 8 hrs prior to cisplatin-addition measured after 36 hrs by MTS assay. The assay is classed as functional, cell-based. The procedure, abridged:
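Pretreatment format: cells seeded at 2500 cells/well, incubated overnight at 37 °C/5% CO2, exposed to PARP-1 inhibitor at 50 µM for 8 h. Inhibitor medium removed, cisplatin added over a concentration series for 36 h. MTS added for 2 h at 37 °C, absorbance read at 490 nm. Triplicate; cisplatin IC50 from % growth inhibition vs cisplatin concentration.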

Assay [4] in a line: Cytotoxicity against human YCC-3/D cells after 36 hrs by MTS assay. The assay is classed as cell-based. The method in brief:
(§1)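 Cells (YCC-3 parent, or YCC-3/D cisplatin-resistant line kept at 2.5 µg/mL cisplatin) seeded at 5000 cells/well, incubated overnight at 37 °C/5% CO2, then exposed to compound for 36 h. Medium replaced with MTS-containing medium for 2 h at 37 °C, absorbance read at 490 nm. Triplicate; IC50 taken from plot of % growth inhibition vs concentration.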

Assay [5] can be described thus: Cytotoxicity against human YCC-3 cells after 36 hrs by MTS assay. The note with it: YCC-3, 36 h. The assay is classed as cell-based. The procedure, abridged:
as §1

Chain of Poly [ADP-ribose] polymerase 1 (P09874 whole entry): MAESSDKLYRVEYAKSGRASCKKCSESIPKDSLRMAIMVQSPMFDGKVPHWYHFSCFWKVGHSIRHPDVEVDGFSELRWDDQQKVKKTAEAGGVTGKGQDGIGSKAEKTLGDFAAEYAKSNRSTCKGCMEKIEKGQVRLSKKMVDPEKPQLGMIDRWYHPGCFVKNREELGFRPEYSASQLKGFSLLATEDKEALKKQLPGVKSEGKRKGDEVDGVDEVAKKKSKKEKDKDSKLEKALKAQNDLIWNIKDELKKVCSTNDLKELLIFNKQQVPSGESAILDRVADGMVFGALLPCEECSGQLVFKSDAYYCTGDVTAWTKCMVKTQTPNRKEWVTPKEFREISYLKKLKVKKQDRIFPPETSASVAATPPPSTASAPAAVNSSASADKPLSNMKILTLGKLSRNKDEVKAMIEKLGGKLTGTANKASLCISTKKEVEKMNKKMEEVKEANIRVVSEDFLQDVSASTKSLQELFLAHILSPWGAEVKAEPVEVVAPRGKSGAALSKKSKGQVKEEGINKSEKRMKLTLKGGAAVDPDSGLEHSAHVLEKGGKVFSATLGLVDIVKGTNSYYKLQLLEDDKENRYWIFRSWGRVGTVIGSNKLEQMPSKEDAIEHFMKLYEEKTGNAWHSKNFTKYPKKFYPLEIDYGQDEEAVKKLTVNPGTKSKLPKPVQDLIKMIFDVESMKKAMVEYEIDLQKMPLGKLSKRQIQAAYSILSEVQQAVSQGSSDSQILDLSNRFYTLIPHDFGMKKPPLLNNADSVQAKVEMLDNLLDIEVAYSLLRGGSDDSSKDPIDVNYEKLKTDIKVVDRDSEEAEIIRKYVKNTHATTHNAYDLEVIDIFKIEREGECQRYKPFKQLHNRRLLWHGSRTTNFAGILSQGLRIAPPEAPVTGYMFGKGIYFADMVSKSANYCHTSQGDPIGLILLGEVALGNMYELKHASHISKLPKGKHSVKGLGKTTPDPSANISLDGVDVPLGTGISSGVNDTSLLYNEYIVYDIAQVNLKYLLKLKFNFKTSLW

A word on the pIC50: it is the negative decadic logarithm of the IC50, by convention in mol/L. As for `O=c1[nH]c(CCCN2CCC(c3ccc(Cl)cc3)CC2)nc2ccccc12`, the pIC50 in assay [1] was 6.41.
`CCCCc1nc2ccccc2c(=O)[nH]1`: the pIC50 in assay [1] is 5.05.
Still for that read-out and setting: next, `COc1ccccc1N1CCN(CCCc2nc3ccccc3c(=O)[nH]2)CC1`: 6.72.
As to `O=c1[nH]c(CCCN2CCC(c3ccccc3)CC2)nc2ccccc12`, the outcome in the assay on YCC-3/D [2] and in the assay with YCC-3 was inactive. Further, the result in the assay with YCC-3/D [3] was Active. Besides, the pIC50 was 4.02 in assay [4], 3.90 in assay [5] and 7.10 in assay [1].
As for `O=c1[nH]c(CCCN2CCN(c3cccc(Cl)c3)CC2)nc2ccccc12`, the pIC50 in assay [1] is 6.00.
For `O=c1[nH]c(CCCN2CCN(c3ccc(F)cc3)CC2)nc2ccccc12`, the result in the assay on YCC-3/D [2] and with YCC-3 was inactive. Also, the result in the assay with YCC-3/D [3] was Active. For the same compound, the pIC50 in assay [4] was below 3.70; in assay [5], below 3.70; in assay [1], 7.11.
On to `O=c1[nH]c(CCCN2CC=C(c3ccc(F)cc3)CC2)nc2ccccc12`, for which, in assay [1], the pIC50 is 6.52.
